ChEMBL document CHEMBL1140876, “Synthesis and antibacterial property of quinolines with potent DNA gyrase activity” (2009)
Values after ≈ are worked out from the molar mass of the structure shown. Active and inactive are the calls of the source. The rule behind the calls is not given here.

Legend:
[1] = tested on: Bacillus subtilis; assay: Antimicrobial activity against Bacillus subtilis at 15 ug after 24 hrs by disk diffusion method; assay type: functional; details: read-out: IZ
How it was run: (§1)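 Inoculum made in 0.85% saline against McFarland standard, swabbed evenly onto nutrient agar; sterile filter-paper discs set equidistant and loaded with equal volumes of drug at varying amounts; zone of inhibition measured after 24 h at 37 °C; ciprofloxacin reference.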

[2] = tested on: Pseudomonas aeruginosa; assay: Antimicrobial activity against Pseudomonas aeruginosa at 15 ug after 24 hrs by disk diffusion method; assay type: functional; details: read-out: IZ; how it was run: as §1
[3] = tested on: Pseudomonas aeruginosa; assay: Antimicrobial activity against Pseudomonas aeruginosa at 20 ug after 24 hrs by disk diffusion method; assay type: functional; details: read-out: IZ; how it was run: as §1
[4] = tested on: Pseudomonas aeruginosa; assay: Antimicrobial activity against Pseudomonas aeruginosa at 5 ug after 24 hrs by disk diffusion method; assay type: functional; details: read-out: IZ; how it was run: as §1
[5] = tested on: Staphylococcus aureus; assay: Antimicrobial activity against Staphylococcus aureus at 20 ug after 24 hrs by disk diffusion method; assay type: functional; details: read-out: IZ; how it was run: as §1
[6] = tested on: Salmonella typhimurium; assay: Antimicrobial activity against Salmonella Typhimurium at 20 ug after 24 hrs by disk diffusion method; assay type: functional, Salmonella enterica subsp. enterica serovar Typhimurium; details: Salmonella enterica, read-out: IZ; how it was run: as §1
[7] = tested on: Klebsiella pneumoniae; assay: Antimicrobial activity against Klebsiella pneumoniae at 15 ug after 24 hrs by disk diffusion method; assay type: functional; details: read-out: IZ; how it was run: as §1
[8] = tested on: Salmonella typhi; assay: Antimicrobial activity against Salmonella typhi by broth microdilution assay; assay type: functional, Salmonella enterica subsp. enterica serovar Typhi; details: Salmonella enterica
How it was run: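 Broth microdilution in 96-well plates following the NCCLS 1997 protocol. Final inoculum was 10^5 cfu/mL, with a control organism run alongside. Plates were incubated at 35.7 °C in air for 18–20 h. MIC is the lowest concentration with no visible growth.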

[9] = tested on: Klebsiella pneumoniae; assay: Antimicrobial activity against Klebsiella pneumoniae at 20 ug after 24 hrs by disk diffusion method; assay type: functional; details: read-out: IZ; how it was run: as §1
[10] = tested on: Staphylococcus aureus; assay: Antimicrobial activity against Staphylococcus aureus at 5 ug after 24 hrs by disk diffusion method; assay type: functional; details: read-out: IZ; how it was run: as §1
[11] = tested on: Klebsiella pneumoniae; assay: Antimicrobial activity against Klebsiella pneumoniae by broth microdilution assay; assay type: functional
How it was run: (§2)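 Broth microdilution per NCCLS 1997 in 96-well plate; final inoculum 10^5 cfu/mL; incubated 35.7 °C in air 18–20 h; MIC read as lowest concentration with no visible growth.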

[12] = tested on: Escherichia coli; assay: Antimicrobial activity against Escherichia coli at 15 ug after 24 hrs by disk diffusion method; assay type: functional; details: read-out: IZ; how it was run: as §1
[13] = tested on: Klebsiella pneumoniae; assay: Antimicrobial activity against Klebsiella pneumoniae at 10 ug after 24 hrs by disk diffusion method; assay type: functional; details: read-out: IZ; how it was run: as §1
[14] = tested on: Staphylococcus aureus; assay: Antimicrobial activity against Staphylococcus aureus by broth microdilution assay; assay type: functional; how it was run: as §2
[15] = tested on: Bacillus subtilis; assay: Antimicrobial activity against Bacillus subtilis at 10 ug after 24 hrs by disk diffusion method; assay type: functional; details: read-out: IZ; how it was run: as §1
[16] = tested on: Salmonella typhimurium; assay: Antimicrobial activity against Salmonella Typhimurium at 10 ug after 24 hrs by disk diffusion method; assay type: functional, Salmonella enterica subsp. enterica serovar Typhimurium; details: Salmonella enterica, read-out: IZ; how it was run: as §1
[17] = tested on: Bacillus subtilis; assay: Antimicrobial activity against Bacillus subtilis at 25 ug after 24 hrs by disk diffusion method; assay type: functional; details: read-out: IZ; how it was run: as §1
[18] = tested on: Salmonella typhimurium; assay: Antimicrobial activity against Salmonella Typhimurium at 25 ug after 24 hrs by disk diffusion method; assay type: functional, Salmonella enterica subsp. enterica serovar Typhimurium; details: Salmonella enterica, read-out: IZ; how it was run: as §1
[19] = tested on: Klebsiella pneumoniae; assay: Antimicrobial activity against Klebsiella pneumoniae at 25 ug after 24 hrs by disk diffusion method; assay type: functional; details: read-out: IZ; how it was run: as §1
[20] = tested on: Bacillus subtilis; assay: Antimicrobial activity against Bacillus subtilis at 20 ug after 24 hrs by disk diffusion method; assay type: functional; details: read-out: IZ; how it was run: as §1
[21] = Inhibition of DNA gyrase assessed as pBR322 DNA relaxation at 2.5 uM
How it was run: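 Gyrase (60 nM) was incubated with supercoiled pBR322 DNA (6 nM) and increasing compound concentrations (0, 0.1, 0.25, 0.5, 2.5) without ATP for 1 h at 37 °C. Relaxation of the supercoiled DNA was evaluated.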

[22] = tested on: Escherichia coli; assay: Antimicrobial activity against Escherichia coli at 20 ug after 24 hrs by disk diffusion method; assay type: functional; details: read-out: IZ; how it was run: as §1
[23] = tested on: Pseudomonas aeruginosa; assay: Antimicrobial activity against Pseudomonas aeruginosa at 10 ug after 24 hrs by disk diffusion method; assay type: functional; details: read-out: IZ; how it was run: as §1
[24] = tested on: Escherichia coli; assay: Antimicrobial activity against Escherichia coli at 25 ug after 24 hrs by disk diffusion method; assay type: functional; details: read-out: IZ; how it was run: as §1
[25] = tested on: Pseudomonas aeruginosa; assay: Antimicrobial activity against Pseudomonas aeruginosa by broth microdilution assay; assay type: functional; how it was run: as §2
[26] = tested on: Escherichia coli; assay: Antimicrobial activity against Escherichia coli at 10 ug after 24 hrs by disk diffusion method; assay type: functional; details: read-out: IZ; how it was run: as §1
[27] = tested on: Staphylococcus aureus; assay: Antimicrobial activity against Staphylococcus aureus at 10 ug after 24 hrs by disk diffusion method; assay type: functional; details: read-out: IZ; how it was run: as §1
[28] = Inhibition of DNA gyrase assessed as conversion of relaxed pBR322 to supercoiled form
How it was run: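 Supercoiling in 15 µL reactions: gyrase assay buffer, 150 ng relaxed pBR322, 2–3 µL purified DNA gyrase, 3 h at 37 °C (E. coli); stopped with 50% glycerol/0.25% bromophenol blue; 1% agarose in 1× TBE pH 8.3, 90 V 3 h; ethidium bromide stain; supercoiled band brightness by densitometry. Ciprofloxacin comparator.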

[29] = tested on: Staphylococcus aureus; assay: Antimicrobial activity against Staphylococcus aureus at 25 ug after 24 hrs by disk diffusion method; assay type: functional; details: read-out: IZ; how it was run: as §1
[30] = tested on: Klebsiella pneumoniae; assay: Antimicrobial activity against Klebsiella pneumoniae at 5 ug after 24 hrs by disk diffusion method; assay type: functional; details: read-out: IZ; how it was run: as §1
[31] = tested on: Pseudomonas aeruginosa; assay: Antimicrobial activity against Pseudomonas aeruginosa at 25 ug after 24 hrs by disk diffusion method; assay type: functional; details: read-out: IZ; how it was run: as §1
[32] = tested on: Bacillus subtilis; assay: Antimicrobial activity against Bacillus subtilis by broth microdilution assay; assay type: functional; how it was run: as §2
[33] = tested on: Salmonella typhimurium; assay: Antimicrobial activity against Salmonella Typhimurium at 5 ug after 24 hrs by disk diffusion method; assay type: functional, Salmonella enterica subsp. enterica serovar Typhimurium; details: Salmonella enterica, read-out: IZ; how it was run: as §1
[34] = tested on: Staphylococcus aureus; assay: Antimicrobial activity against Staphylococcus aureus at 15 ug after 24 hrs by disk diffusion method; assay type: functional; details: read-out: IZ; how it was run: as §1
[35] = tested on: Escherichia coli; assay: Antimicrobial activity against Escherichia coli by broth microdilution assay; assay type: functional; how it was run: as §2
[36] = tested on: Escherichia coli; assay: Antimicrobial activity against Escherichia coli at 5 ug after 24 hrs by disk diffusion method; assay type: functional; details: read-out: IZ; how it was run: as §1
[37] = tested on: Salmonella typhimurium; assay: Antimicrobial activity against Salmonella Typhimurium at 15 ug after 24 hrs by disk diffusion method; assay type: functional, Salmonella enterica subsp. enterica serovar Typhimurium; details: Salmonella enterica, read-out: IZ; how it was run: as §1

## c1ccc(C2c3ccccc3N[C@H]3c4cccn4C[C@@H]23)cc1 (stereo partly drawn)
[1]
  zone of inhibition at 15 µg/disc: 6 mm
[2]
  zone of inhibition at 15 µg/disc: 17 mm
[3]
  zone of inhibition at 20 µg/disc: 22 mm
[4]
  zone of inhibition at 5 µg/disc: 10 mm
[5]
  zone of inhibition at 20 µg/disc: 14 mm
[6]
  zone of inhibition at 20 µg/disc: 22 mm
[7]
  zone of inhibition at 15 µg/disc: 30 mm
[8]
  MIC50: 1.64 µg/mL (≈ 5.73 µM)
  MIC90: 2.5 µg/mL (≈ 8.73 µM)
[9]
  zone of inhibition at 20 µg/disc: 34 mm
[10]
  zone of inhibition at 5 µg/disc: 9 mm
[11]
  MIC50: 2 µg/mL (≈ 6.98 µM)
  MIC90: 32 µg/mL (≈ 112 µM)
[12]
  zone of inhibition at 15 µg/disc: 18 mm
[13]
  zone of inhibition at 10 µg/disc: 26 mm
[14]
  MIC50: 64 µg/mL (≈ 223 µM)
  MIC90: 128 µg/mL (≈ 447 µM)
[15]
  zone of inhibition at 10 µg/disc: 7 mm
[16]
  zone of inhibition at 10 µg/disc: 16 mm
[17]
  zone of inhibition at 25 µg/disc: 9 mm
[18]
  zone of inhibition at 25 µg/disc: 24 mm
[19]
  zone of inhibition at 25 µg/disc: 36 mm
[20]
  zone of inhibition at 20 µg/disc: 7 mm
[21]
  Activity: Active
[22]
  zone of inhibition at 20 µg/disc: 20 mm
[23]
  zone of inhibition at 10 µg/disc: 16 mm
[24]
  zone of inhibition at 25 µg/disc: 23 mm
[25]
  MIC50: 0.5 µg/mL (≈ 1.75 µM)
  MIC90: 32 µg/mL (≈ 112 µM)
[26]
  zone of inhibition at 10 µg/disc: 16 mm
[27]
  zone of inhibition at 10 µg/disc: 12 mm
[28]
  Activity: Active
[29]
  zone of inhibition at 25 µg/disc: 17 mm
[30]
  zone of inhibition at 5 µg/disc: 20 mm
[31]
  zone of inhibition at 25 µg/disc: 24 mm
[32]
  MIC50: 2.5 µg/mL (≈ 8.73 µM)
  MIC90: 5 µg/mL (≈ 17.5 µM)
[33]
  zone of inhibition at 5 µg/disc: 10 mm
[34]
  zone of inhibition at 15 µg/disc: 13 mm
[35]
  MIC50: 2 µg/mL (≈ 6.98 µM)
  MIC90: 4 µg/mL (≈ 14 µM)
[36]
  zone of inhibition at 5 µg/disc: 10 mm
[37]
  zone of inhibition at 15 µg/disc: 18 mm
